Assay results published in ChEMBL document CHEMBL3297699, “Synthesis of novel fluoro analogues of MKC442 as microbicides” (J Med Chem, 2014).

Legend:
[1] = test system: Human immunodeficiency virus 1; test: Antiviral activity against HIV1 MP634 infected in human dendritic cells assessed as inhibition of p24 in supernatants; details: Human immunodeficiency virus 1, MP634, dendritic cells
[2] = test system: Human immunodeficiency virus 1; test: Antiviral activity against […] HIV1 harboring 103N, 181C mutant infected in human MT4 cells assessed as inhibition of virus-induced cytopathogenicity after 4 days by MTT assay; type: functional, organism-based; details: Human immunodeficiency virus 1, MT4, 96 h
Outline: (§1)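 MT-4 cells grown at 37 °C, 5% CO2 in RPMI-1640 with 10% FCS, penicillin and streptomycin. Compounds taken up in DMSO at […] (stock), then diluted in medium. 1 × 10^4 cells per well with serial compound dilutions, then HIV-1 inoculum sized to give complete cytopathogenicity by day 4. Viability read by MTT. […] Mean of three independent determinations.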

[3] = test system: Human immunodeficiency virus 1; test: Antiviral activity against HIV1 MP411 infected in human dendritic cells assessed as inhibition of p24 in supernatants; details: Human immunodeficiency virus 1, MP411, dendritic cells
[4] = test system: Human immunodeficiency virus 1; test: Antiviral activity against HIV1 MP1308 infected in human dendritic cells assessed as inhibition of p24; details: Human immunodeficiency virus 1, MP1308, dendritic cells
[5] = test system: Human immunodeficiency virus 1; test: Antiviral activity against HIV1 CRF02 infected in human dendritic cells assessed as inhibition of p24 in supernatants; details: Human immunodeficiency virus 1, CRF02, dendritic cells
[6] = test system: Human immunodeficiency virus 1; test: Antiviral activity against HIV1 infected in human MT4 cells assessed as lowest compound concentration required to irreversibly knock out vial multiplication treated 4 hrs before infection measured after 40 days by MTT assay; type: functional
Outline: (§2)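 HIV-1-infected MT-4 cells at high MOI (5−10 CCID50/cell) in 40-day assays. Compound is given continuously (chronic), for only the first 4 h after infection, or for 4 h immediately before infection. Cells are resuspended at 10^5 cells/mL every 4 days. The value is the lowest concentration that irreversibly knocks out HIV-1 multiplication, as the mean of three independent determinations.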

[7] = Cytotoxicity against human MT4 cells after 40 days by MTT assay; type: cell-based
Outline: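 Mock-infected MT-4 cells at 1 × 10^5 cells/mL, 37 °C, with various compound concentrations for 40 days. One-tenth of the culture is moved every 3−4 days into fresh drug-containing medium at low density to keep growth exponential. Viability is read by MTT at each passage. The value is the maximum concentration still allowing exponential proliferation, as the mean of three determinations.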

[8] = test system: Human immunodeficiency virus 1; test: Antiviral activity against HIV1 CRF01 infected in human dendritic cells assessed as inhibition of p24 in supernatants; details: Human immunodeficiency virus 1, CRF01, dendritic cells
[9] = test system: Human immunodeficiency virus 1; test: Antiviral activity against wild type HIV1 3B infected in human MT4 cells assessed as inhibition of virus-induced cytopathogenicity after 4 days by MTT assay; type: functional, organism-based; details: Human immunodeficiency virus 1, 3B, MT4, 96 h
Outline: as §1

[10] = Cytotoxicity against human MT4 cells after 96 hrs by MTT assay; type: cell-based
Outline: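 Serial compound dilutions (from DMSO stocks at […]) are added, then cells are held 96 h at 37 °C in humidified 5% CO2. Viability is read by MTT. The value is the concentration reducing proliferation by 50%, as the mean of three independent determinations, run in parallel with the antiviral assays.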

[11] = test system: Human immunodeficiency virus 1; test: Antiviral activity against MC1220-resistant HIV1 harboring RT 100I, 179D, 181C mutant infected in human MT4 cells assessed as inhibition of virus-induced cytopathogenicity after 4 days by MTT assay; type: functional, organism-based; details: Human immunodeficiency virus 1, MT4, 96 h
Outline: as §1

[12] = test system: Human immunodeficiency virus 1; test: Antiviral activity against MDR-resistant HIV1 harboring 41L, 74V, 106A, 215Y mutant infected in human MT4 cells assessed as inhibition of virus-induced cytopathogenicity after 4 days by MTT assay; type: functional, organism-based; details: Human immunodeficiency virus 1, MT4, 96 h
Outline: as §1

[13] = test system: Human immunodeficiency virus 1; test: Antiviral activity against saquinavir-resistant HIV1 infected in human MT4 cells assessed as inhibition of virus-induced cytopathogenicity after 4 days by MTT assay; type: functional, organism-based; details: Human immunodeficiency virus 1, MT4, 96 h
Outline: as §1

[14] = test system: Human immunodeficiency virus 1; test: Antiviral activity against efavirenz-resistant HIV1 harboring RT 100I, 103R, 179D, 225H mutant infected in human MT4 cells assessed as inhibition of virus-induced cytopathogenicity after 4 days by MTT assay; type: functional, organism-based; details: Human immunodeficiency virus 1, MT4
Outline: as §1

[15] = test system: Human immunodeficiency virus 1; test: Antiviral activity against zidovudine-resistant HIV1 harboring RT 67N, 70R, 215F, 219Q mutant infected in human MT4 cells assessed as inhibition of virus-induced cytopathogenicity after 4 days by MTT assay; type: functional, organism-based; details: Human immunodeficiency virus 1, MT4, 96 h
Outline: as §1

[16] = test system: Human immunodeficiency virus 1; test: Antiviral activity against HIV1 infected in human MT4 cells assessed as lowest compound concentration required to irreversibly knock out vial multiplication treated 4 hrs after infection measured after 40 days by MTT assay; type: functional
Outline: as §2

[17] = test system: Human immunodeficiency virus 1; test: Antiviral activity against HIV1 MP582 infected in human dendritic cells assessed as inhibition of p24 production; details: Human immunodeficiency virus 1, MP582, dendritic cells
[18] = test system: Human immunodeficiency virus 1; test: Antiviral activity against TMC125-resistant HIV1 harboring RT 109M, 138K, 190E mutant infected in human MT4 cells assessed as inhibition of virus-induced cytopathogenicity after 4 days by MTT assay; type: functional, organism-based; details: Human immunodeficiency virus 1, MT4, 96 h
Outline: as §1

[19] = test system: Human immunodeficiency virus 1; test: Antiviral activity against NRTI-resistant HIV1 MP1315 infected in human dendritic cells assessed as inhibition of p24 in supernatants; details: Human immunodeficiency virus 1, MP1315, dendritic cells
[20] = test system: Human immunodeficiency virus 1; test: Antiviral activity against HIV1 W5269 infected in human dendritic cells assessed as inhibition of p24 production; details: Human immunodeficiency virus 1, W5269, dendritic cells
[21] = test system: Human immunodeficiency virus 1; test: Antiviral activity against TMC120-resistant HIV1 harboring RT 100I, 138G mutant infected in human MT4 cells assessed as inhibition of virus-induced cytopathogenicity after 4 days by MTT assay; type: functional, organism-based; details: Human immunodeficiency virus 1, MT4, 96 h
Outline: as §1

[22] = test system: Human immunodeficiency virus 1; test: Antiviral activity against […] HIV1 harboring Y181C mutant infected in human MT4 cells assessed as inhibition of virus-induced cytopathogenicity after 4 days by MTT assay; type: functional, organism-based; details: Human immunodeficiency virus 1, MT4, 96 h
Outline: as §1

[23] = test system: Human immunodeficiency virus 1; test: Antiviral activity against HIV1 MP1033 infected in human dendritic cells assessed as inhibition of p24; details: Human immunodeficiency virus 1, MP1033, dendritic cells
[24] = test system: Human immunodeficiency virus 1; test: Antiviral activity against HIV1 infected in human MT4 cells assessed as lowest compound concentration required to irreversibly knock out vial multiplication treated by chronic treatment measured after 40 days by MTT assay; type: functional
Outline: as §2

[25] = test system: Human immunodeficiency virus 1; test: Antiviral activity against 6-[(3,5-Dimethylphenyl)fluoromethyl]-5-ethyl-1-{[[4-(3-hydroxyprop-1-ynyl)benzyl]oxy]methyl}pyrimidine-2,4(1H,3H)-dione-resistant HIV1 harboring RT 106I, 181C mutant infected in human MT4 cells assessed as inhibition of virus-induced cytopathogenicity after 4 days by MTT assay; type: functional, organism-based; details: Human immunodeficiency virus 1, MT4
Outline: as §1

Row | Structure (SMILES) | EC50 [2] | EC50 [9] | CC50 at 96 h [10] | EC50 [11] | EC50 [12] | EC50 [13] | EC50 [14] | EC50 [15] | EC50 [18] | EC50 [21] | EC50 [22] | EC50 [25] | further results
1 | Cc1c(C(C)c2c(F)cccc2F)nc(N(C)C)[nH]c1=O (configuration not stated) | > 20 µM | 0.002 µM | ≥ 100 µM | 3 µM | 0.01 µM | 0.01 µM | 2 µM | 0.004 µM | 3 µM | 2 µM | 0.8 µM | 0.7 µM | EC99 [1]: 0.1 µM; EC99 [3]: 0.01 µM; EC99 [4]: 0.01 µM; EC99 [5]: 0.01 µM; Activity [6]: <5 µM; MNTC at 960 h [7]: 30 µM; EC99 [8]: 0.001 µM; Activity [16]: <5 µM; EC99 [17]: 0.001 µM; EC99 [19]: ≤ 0.0001 µM; EC99 [20]: 0.01 µM; EC99 [23]: 0.01 µM; Activity [24]: <0.1 µM
2 | CCc1c(C(F)c2cc(C)cc(C)c2)n(COCc2ccc(I)cc2)c(=O)[nH]c1=O (configuration not stated) | 2 µM | 0.4 µM | 43 µM |  | 1.5 µM | 1.2 µM | 1.4 µM | 0.3 µM |  |  | 0.2 µM |  | 
3 | CCc1c(C(F)c2cc(C)cc(C)c2)n(COCc2ccc(C#CC=O)cc2)c(=O)[nH]c1=O (configuration not stated) | 14 µM | 0.08 µM | 27 µM |  | 2.3 µM | 5.2 µM | 2.4 µM | 0.1 µM |  |  | 0.4 µM |  | 
4 | CCOCn1c(C(F)c2cc(C)cc(C)c2)c(CC)c(=O)[nH]c1=O (configuration not stated) | 2 µM | 0.005 µM | 85 µM |  |  | 9 µM | 6 µM | 0.04 µM |  |  | 0.3 µM |  | 
5 | Cc1ccnc2c1NC(=O)c1cccnc1N2C1CC1 [NEVIRAPINE] | > 10 µM |  | > 100 µM | 4 µM | 3 µM |  | > 10 µM | 0.06 µM | > 20 µM | 1 µM | > 10 µM | > 20 µM | 
6 | CCOCn1c(Cc2ccccc2)c(C(C)C)c(=O)[nH]c1=O [EMIVIRINE] | > 100 µM |  | > 100 µM |  | 1.5 µM | 0.06 µM | 100 µM | 0.08 µM |  |  | > 10 µM |  | 
7 | CCc1c(C(F)c2cc(C)cc(C)c2)[nH]c(=O)n(COCc2ccc(I)cc2)c1=O (configuration not stated) | > 100 µM | 9 µM | > 100 µM |  | > 100 µM | 23 µM | > 100 µM | 11 µM |  |  | > 100 µM |  | 
8 | Cc1cc(C)c(Nc2ccnc(Nc3ccc(C#N)cc3)n2)c(C)c1 [DAPIVIRINE] | 0.05 µM | 0.003 µM | 2 µM | 0.1 µM | 0.002 µM | 0.003 µM | 0.2 µM | 0.001 µM | > 20 µM | > 20 µM | 0.04 µM | 0.1 µM | EC99 [1]: 0.01 µM; EC99 [3]: 0.01 µM; EC99 [4]: 0.01 µM; EC99 [5]: 0.01 µM; Activity [6]: >20 µM; MNTC at 960 h [7]: 0.3 µM; EC99 [8]: 0.01 µM; Activity [16]: >20 µM; EC99 [19]: 0.0001 µM; EC99 [23]: 0.01 µM; Activity [24]: 0.1 µM
9 | C=CCOCn1c(C(F)c2cc(C)cc(C)c2)c(CC)c(=O)[nH]c1=O (configuration not stated) | 1.6 µM | 0.004 µM | 64 µM |  |  | 4.2 µM | 2 µM | 0.05 µM |  |  | 0.2 µM |  | 
10 | O=C1Nc2ccc(Cl)cc2[C@@](C#CC2CC2)(C(F)(F)F)O1 [EFAVIRENZ] | 0.08 µM |  |  | 0.1 µM | 0.004 µM |  | 6 µM | 0.002 µM | 7 µM | 0.09 µM |  | 0.06 µM | EC99 [1]: 0.01 µM; EC99 [4]: 0.01 µM; EC99 [5]: 0.01 µM; EC99 [8]: 0.01 µM; EC99 [19]: ≤ 0.0001 µM; EC99 [20]: 0.01 µM; EC99 [23]: 0.01 µM
11 | CC(C)(C)NC(=O)[C@@H]1C[C@@H]2CCCC[C@@H]2CN1C[C@@H](O)[C@H](Cc1ccccc1)NC(=O)[C@H](CC(N)=O)NC(=O)c1ccc2ccccc2n1 | 0.01 µM | 0.02 µM | 15 µM | 0.01 µM | 0.02 µM | 0.09 µM | 0.01 µM | 0.01 µM | 0.01 µM | 0.02 µM | 0.02 µM | 0.02 µM | 
12 | Cc1cc(C#N)cc(C)c1Oc1nc(Nc2ccc(C#N)cc2)nc(N)c1Br [ETRAVIRINE] | 0.01 µM |  |  | 0.03 µM | 0.001 µM |  | 0.3 µM | 0.001 µM | 0.2 µM | 0.07 µM | 0.01 µM | 0.1 µM | 
13 | C=C(C)COCn1c(C(F)c2cc(C)cc(C)c2)c(CC)c(=O)[nH]c1=O (configuration not stated) | 7 µM | 0.008 µM | 40 µM |  | 3.4 µM | 3.8 µM | 4 µM | 0.07 µM |  |  | 0.4 µM |  | 
14 | Cc1cn([C@H]2C[C@H](N=[N+]=[N-])[C@@H](CO)O2)c(=O)[nH]c1=O [ZIDOVUDINE] | 0.01 µM | 0.01 µM |  | 0.009 µM | 0.2 µM |  | 0.01 µM | 0.2 µM | 0.008 µM | 0.01 µM | 0.02 µM | 0.01 µM | 
